Assay outcomes from PubChem.
CDK5 inh: CDK5/p35 (human) kinase inhibition | Q00535+Q15078 | Recombinant CDK5/p35, ADP-Glo luminescence, 60 min | inhibition, % at 10 µM | 330,000 tested, 0.01% active;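 active means highest replicate inhibition of at least 50% and at least 75% of replicates reaching 50%; inconclusive means only one of the two criteria met; inactive means both criteria failed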;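 further: plate controls were DMSO neutral control for no effect and GW8510 at 10 µM for full effect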
NSD2 inh: NSD2 (human) methyltransferase inhibition; 310,000 tested, 0.54% active; inhibition, % at 12.5 µM; O96028; NSD2 peptide methylation, AlphaScreen, 120 min; AID 743445
SR-BI DiI inh: inhibitors of mouse SR-BI mediated HDL lipid uptake; 320,000 tested, 0.96% active; Q61009; inhibition, % at 12.5 µM; ldlA[mSR-BI] CHO cells, DiI-HDL uptake fluorescence, 3 h;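 active means mean replicate inhibition of at least 70% and a set share of replicates each scoring 70 or more; inconclusive means meets just one of the two criteria; inactive means fails both criteria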;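 further: 0% = median of neutral control wells and 100% = median of positive control wells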
SR-BI uptake up: enhances SR-BI lipid uptake from DiI-HDL | activation, % at 12.5 µM | 320,000 tested, 0.096% active | CHO ldlA[mSR-BI] cells, DiI-HDL uptake fluorescence, 3 h; 100 = double the neutral-control signal;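 active means mean replicate activation of at least 60% and every replicate at or above 60%; inconclusive means mean or all-replicate condition met, but not both; inactive means mean below 60% and not all replicates reaching 60%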;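 further: 0% = median plate neutral-control signal and 100% = twice that signal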
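Test system: SR-BI-overexpressing, LDLR-lacking CHO cells. Measured by: DiI fluorescence, bottom read. Medium: Ham's F12 with 0.5% BSA, HEPES 25 mM, pH 7.4. Timing: 3 h uptake period with compound, 37 °C.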
dFosB act-1: enhances mouse delta FosB homodimer DNA binding; P13346; purified delta FosB, TAMRA-CDK5 oligo fluorescence polarization; percent of positive-control signal above neutral wells; activation, % at 25 µM; 340,000 tested, 0.99% active; AID 493131;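 active means mean activation above about 17%, with every replicate also reaching it, limit read from the data, passing the limit was not always enough; inconclusive means only one of the two conditions met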
Dyrk1A ADPGlo: inhibitors of rat Dyrk1A kinase | Q63470 | ADP-Glo luminescence, NFATc1 peptide | inhibition, % at 12.5 µM | 310,000 tested, 0.43% active | AID 504441;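 further: plate controls were vehicle with enzyme for no effect and no enzyme for full effect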
dFosB act-2: activators of mouse delta FosB homodimer DNA binding | shares compounds with dFosB act-1 | purified delta FosB, TAMRA-CDK5 oligo fluorescence polarization; normalised: neutral wells 0, positive control 100 | activation, % at 24.9 µM | 2,400 tested, under 10 active | AID 588690;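 active means highest replicate activation at or above 34% and every replicate reaching that threshold; inconclusive means meets only one of the two criteria; inactive means meets neither criterion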;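 further: higher polarization means more probe DNA bound by delta FosB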
An asterisk follows results filed as active; ? = inconclusive; / = no result shown. Hits are enriched below; roughly 2.5% of the tested compounds scored in any of these assays. Unless noted, no stated cut-off is given here; in the data, active means inhibition above about 50%; inactive means the rest.

SMILES | CDK5 inh | NSD2 inh | SR-BI DiI inh | SR-BI uptake up | dFosB act-1 | Dyrk1A ADPGlo | dFosB act-2
CC(=O)Nc1ccccc1-c1nc2ccccc2nc1OCC(=O)c1ccc2ccccc2c1 | 0 | -1 | 40 | -40 | 30* | 1 | -4
Cc1ccc(C)c(CN2C(=O)c3ccccc3S(=O)c3ccc(C(=O)NCCCN4CCCC4)cc32)c1 (stereo unspecified) | 1 | 6 | -12 | 12 | 25* | -4 | 4
Cn1cc(Cl)c(C(=O)Nc2nc3ccc(Cl)cc3s2)n1 | 1 | -2 | 25 | -25 | 24* | 8 | -2
O=C(Nc1ccncc1)c1ccc(NS(=O)(=O)c2ccc3[nH]c(=O)[nH]c3c2)cc1 | 4 | -7 | -8 | 8 | 0 | 1 | /
Cc1cccn2c(=O)c3cc(C(=O)NCc4ccco4)c(=N)n(CCc4ccccc4)c3nc12 | -1 | 0 | / | / | 20* | -5 | -2
Clc1ccc(-c2cn3cc(Cl)ccc3n2)cc1 | 0 | -3 | 53 | -53 | 0 | -4 | /
CCN(C(=O)Cn1cc(C(F)(F)F)ccc1=O)C1CCS(=O)(=O)C1 (stereo unspecified) | / | -1 | / | / | / | / | /
COc1ccc(NC(=O)Nc2ccc(N3CCOCC3)c3nonc23)c(OC)c1 | -3 | 26 | 13 | -13 | 26* | -2 | 4
Cc1ccc(C)c(NC(=O)CSc2nc(N)c(NC(=O)c3cccs3)c(=O)[nH]2)c1 | 1 | / | -36 | 36 | 33* | 2 | 1
Cn1nc(-c2ccccc2)c2cc(C(=O)O)sc21 | 0 | -2 | 2 | -2 | -1 | 7 | /
Cc1ccc(C)c(NC(=O)CSc2nnc(-c3n[nH]c4ccccc34)o2)c1 | -2 | -1 | 5 | -5 | 34* | 9 | -1
Cc1ccc(NC(=O)C2(C)CCN2C(=O)C2CCCCC2)cc1C (stereo unspecified) | / | 0 | / | / | / | / | /
Cc1cc(C)cc(OCC(=O)OCC(=O)Nc2cc(S(=O)(=O)N3CCOCC3)ccc2Cl)c1 | 0 | -1 | -1 | 1 | -7 | / | /
Cc1cccc(-c2ocnc2C(=O)Nc2ncc(C)s2)c1 | / | -2 | / | / | / | / | /
COc1cc(/C=N\NC(=O)c2ccc(C)nc2)ccc1OC(=O)c1ccc2c(c1)OCO2 | 1 | -2 | 36 | -36 | 139* | -3 | 7
COc1cc2c(cc1NC(=O)c1ccccc1-c1ccccc1C(=O)O)-c1ccccc1C2 | / | 0 | / | / | / | / | /
CCCn1c(O)c(N=NC(=O)CNC(=O)/C=C/c2ccc(OC)cc2)c2ccccc21 | 0 | 4 | 54 | -54 | -10 | 0 | /
CCOC(=O)c1c(C)[nH]c(C(=O)OCC(=O)Nc2cc(Cl)ccc2OC)c1C | 5 | 1 | 14 | -14 | -1 | 0 | /
CCOC(=O)[C@H]1[C@H]2COc3cc(OC)ccc3[C@@H]2N2C(=O)CN(Cc3ccc(C)cc3)C(=O)[C@@]12C | 2 | / | 1 | -9 | -6 | 0 | /
COc1nc(Nc2cccc([N+](=O)[O-])c2)nc(OC)n1 | 1 | -2 | 7 | -7 | 106* | -4 | 3
Cc1cc(C)n2cc(CSc3nc4cc(Cl)ccc4o3)nc2n1 | 0 | -1 | 5 | -5 | 1 | 11 | /
O=[N+]([O-])c1ccccc1C=NNc1ccccc1 | -4 | 6 | / | / | -1 | 6 | /
CCOc1ccc(-c2c(C(=O)N/N=C/c3ccc(C)s3)nnn2-c2nonc2N)cc1 | 3 | 15 | 66 | -66 | 58* | -1 | 3
Nc1nc(SCC(=O)Nc2ccc(C(F)(F)F)cc2)[nH]c(=O)c1NC(=O)c1ccc(F)c(F)c1 | 1 | / | -55 | 55 | 50* | -5 | -1
